Sampled rows, rich in hits. Any-hit rate of the full collection: about 27%.
CYP2C9 act: human CYP2C9 activators, primary screen, biochemical, luminescence; recombinant CYP2C9, luciferin-H conversion; stronger effect = higher value; factor 1 = untreated enzyme, 0 = blocked; 96,000 compounds, 1.4% hits; activation factor at 5 µM;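 active means activation factor of 2 or more for CYP2C9 at a 5 µM dose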;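 further: 0 = sulfaphenazole-blocked wells and 1 = vehicle-only wells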
Target sequence (P11712 whole entry, looked up): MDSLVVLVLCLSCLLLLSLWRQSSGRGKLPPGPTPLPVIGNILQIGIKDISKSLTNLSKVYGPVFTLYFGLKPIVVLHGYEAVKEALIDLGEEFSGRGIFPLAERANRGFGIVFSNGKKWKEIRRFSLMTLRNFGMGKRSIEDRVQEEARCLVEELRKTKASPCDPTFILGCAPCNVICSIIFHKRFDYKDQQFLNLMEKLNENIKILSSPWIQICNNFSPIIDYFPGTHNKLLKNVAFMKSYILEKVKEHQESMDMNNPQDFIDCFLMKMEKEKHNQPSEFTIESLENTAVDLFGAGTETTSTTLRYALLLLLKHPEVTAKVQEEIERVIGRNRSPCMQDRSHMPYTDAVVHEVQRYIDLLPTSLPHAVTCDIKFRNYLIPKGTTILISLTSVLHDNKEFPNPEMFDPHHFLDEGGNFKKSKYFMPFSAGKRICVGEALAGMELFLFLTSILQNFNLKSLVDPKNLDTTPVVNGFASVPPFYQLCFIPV
CYP2C19 inhib: blockers of cytochrome P450 2C19 activity – biochemical, luminescence, ADME assay, primary screen | P33261 | AID 778, 2007 | inhibition, % at 5 µM | 96,000 compounds, 21% hits | CYP2C19 Supersomes, luciferin-H EGE luminescence, 30 min;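 active means CYP2C19 inhibition above a set limit at 5 µM in the primary screen, cut at about 50% in these data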;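 further: plate controls were negative control wells for no effect and 2.5 mM tranylcypromine positive control for full effect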
CYP2C9 inh: blockers of cytochrome P450 2C9 activity – biochemical, luminescence, ADME assay, primary screen | P11712 | CYP2C9 Supersomes, luciferin-H conversion | inhibition, % at 5 µM | 96,000 compounds, 20% hits | AID 777, 2007;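 active means blocking of liver enzyme CYP2C9 beyond about 50% at 5 µM, limit read from the data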
HIV Rev-RRE inh: HIV-1 Rev-RRE binding inhibitors, primary screen, biochemical, FRET, protein-RNA interaction. AID 704, 2007. inhibition, % at 8 µM. Rev peptide-RRE RNA binding. 97,000 compounds, 0.79% hits. P05866;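 active means inhibition above the screen-wide mean plus 3 SD, cut at about 35% in these data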;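 further: 0% = median DMSO wells and 100% = median Neomycin B control wells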
Target sequence (P05866 whole entry, looked up): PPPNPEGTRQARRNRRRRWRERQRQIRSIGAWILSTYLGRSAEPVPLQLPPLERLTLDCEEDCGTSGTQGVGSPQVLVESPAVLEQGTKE
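Assay system: labelled RRE RNA duplex and labelled Rev peptide / Medium: HEPES pH 7.5 salt buffer with EDTA / Reagent: labelled Rev peptide / Schedule: 5 + 15 min at 25 °C / Signal: FRET, excitation 480 nm, emission 540 nm donor and 671 nm acceptor / Benchmarks: DMSO and neomycin B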
Cav32 inh: Cav3.2 calcium influx blockers – cell-based, Fluo-4 calcium fluorescence, FDSS, MLSMR library, primary screen | Voltage-dependent T-type calcium channel subunit alpha-1H (Homo sapiens), O95180 | Cav3.2-expressing cells; stronger effect = lower value | B-score at 10 µM | 100,000 compounds, 4% hits | AID 449739, 2010;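 active means single-dose well whose peak fluorescence ratio is a statistical outlier from its plate by either plate-standardised score or position-corrected B-score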
CYP2C19 activ: human CYP2C19 activators, primary screen, biochemical, luminescence | Cytochrome P450 2C19 (Homo sapiens), P33261 | recombinant CYP2C19, luciferin-H EGE luminescence; stronger effect = higher value; 0 = fully inhibited enzyme, 1 = untreated enzyme | activation factor at 5 µM | 96,000 tested, under 10 active;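 active means activation factor of at least 2 at 5 µM in the primary screen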;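 further: 0 = wells with 2.5 mM tranylcypromine and 1 = vehicle-only wells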
Starred values were filed as active, the others as inactive.

COc1ccccc1N1CCN(Cc2cc(C)c(C)cc2O)CC1 was read as CYP2C9 act 2.1*, CYP2C19 inhib 79*, CYP2C9 inh -110, HIV Rev-RRE inh 4 and CYP2C19 activ 0.2.
Screening COCCOC(=O)c1c(N)n(Cc2ccc(OC)cc2)c2nc3ccccc3nc12 returned CYP2C9 act 0.2, CYP2C19 inhib 64*, CYP2C9 inh 83*, Cav32 inh -1.5 and CYP2C19 activ 0.4.
Screening O=P(/C(=N/O)N1CCCCC1)(N1CCOCC1)N1CCOCC1 returned CYP2C9 act 0.9, CYP2C19 inhib -11, CYP2C9 inh 8, HIV Rev-RRE inh 0, Cav32 inh 0.34 and CYP2C19 activ 1.1.
Screening CN1C2CCC1CC(OC(c1ccccc1)c1ccccc1N)C2 (stereo not drawn) returned Cav32 inh 0.084.
For CCCC1COC(Cn2cncn2)(c2ccc(Cl)cc2Cl)O1 (stereo not drawn) the results were CYP2C9 act 0.2, CYP2C19 inhib 93*, CYP2C9 inh 77*, HIV Rev-RRE inh 7, Cav32 inh -1.3 and CYP2C19 activ 0.1.
Screening CN1CCN(c2ccc([N+](=O)[O-])c(N/N=C3\CN4CCC3CC4)c2)CC1 returned CYP2C9 act 1.2, CYP2C19 inhib -16, CYP2C9 inh -16, HIV Rev-RRE inh 5, Cav32 inh 0.87 and CYP2C19 activ 1.2.
For Cc1ccc2c(c1)CC1(CN2C)C(=O)NC(=O)N(C(C)C)C1=O (stereo not drawn) the results were CYP2C9 act 0.7, CYP2C19 inhib 82*, CYP2C9 inh 30, HIV Rev-RRE inh 1, Cav32 inh 0.21 and CYP2C19 activ 0.2.
Screening COc1cc(Br)cc(CN2CCN(C)CC2)c1O returned CYP2C9 act 1.1, CYP2C19 inhib 2, CYP2C9 inh -7, HIV Rev-RRE inh 3, Cav32 inh 1.1 and CYP2C19 activ 1.
`COCCOC(=O)c1c(N)n(Cc2ccco2)c2nc3ccccc3nc12` gave HIV Rev-RRE inh 30 and Cav32 inh -0.89.
For COc1ncccc1C(=O)NCC(CC(=O)O)c1ccccc1 (stereo not drawn) the results were CYP2C9 act 0.7, CYP2C19 inhib 6, CYP2C9 inh 32, Cav32 inh -0.043 and CYP2C19 activ 0.9.
Screening CCC(=NCc1ccco1)c1c(O)n(C2CCCCC2)c(=O)[nH]c1=O returned CYP2C9 act 0.5, CYP2C19 inhib 96*, CYP2C9 inh 51*, HIV Rev-RRE inh 15, Cav32 inh -6.8* and CYP2C19 activ 0.
CCC(=NCc1cccnc1)c1c(O)n(C2CCCCC2)c(=O)[nH]c1=O was read as CYP2C9 act 0.2, CYP2C19 inhib 98*, CYP2C9 inh 83*, HIV Rev-RRE inh 8, Cav32 inh 0.65 and CYP2C19 activ 0.
For O=C1CC(N2CCC(n3c(=O)[nH]c4ccccc43)CC2)C(=O)N1c1ccc(F)cc1 (stereo not drawn) the results were CYP2C9 act 1.1, CYP2C19 inhib -2, CYP2C9 inh -7, HIV Rev-RRE inh 0 and CYP2C19 activ 1.
For C[N+]1(C)CCC(OC(=O)C(c2ccccc2)c2ccccc2)CC1 the results were Cav32 inh -4.4*.
O=C(c1ccccc1)c1cn(CC(=O)N2CCCc3ccccc32)c2ccccc12 was read as CYP2C9 act 0.3, CYP2C19 inhib 42, CYP2C9 inh 74*, HIV Rev-RRE inh 10, Cav32 inh -2.4 and CYP2C19 activ 0.6.
For COc1ccc(Oc2cc(NC(=O)c3nn(C)cc3[N+](=O)[O-])cc([N+](=O)[O-])c2)cc1 the results were CYP2C9 act 0.1, CYP2C19 inhib 66*, CYP2C9 inh 91*, HIV Rev-RRE inh 3, Cav32 inh 0.51 and CYP2C19 activ 0.3.
For O=C1NC(=O)C(=Cc2cn(CCOc3ccc4c(c3)OCO4)c3ccccc23)C(=O)N1 the results were CYP2C9 act 0.7, CYP2C19 inhib 14, CYP2C9 inh 26, HIV Rev-RRE inh 44*, Cav32 inh -3.5 and CYP2C19 activ 0.9.
`COc1ccc(C(CC(=O)N2CCC3(CC2)OCCO3)NS(=O)(=O)c2ccc(C)cc2)cc1` (stereo not drawn) gave CYP2C9 act 1.4, CYP2C19 inhib 10, CYP2C9 inh -37, HIV Rev-RRE inh 5 and CYP2C19 activ 0.9.
For CCCC1=C(C(=O)OCC)C2(C(=O)Nc3ccccc32)C(C#N)=C(N)O1 (stereo not drawn) the results were CYP2C9 act 0.9, CYP2C19 inhib 4, CYP2C9 inh 12, HIV Rev-RRE inh 1, Cav32 inh -0.68 and CYP2C19 activ 1.
`COc1ccc(C(=O)N2CCOCC2)cc1S(=O)(=O)N1CCC(C)CC1` gave CYP2C9 act 0.7, CYP2C19 inhib -9, CYP2C9 inh 27, HIV Rev-RRE inh 6, Cav32 inh -0.058 and CYP2C19 activ 1.1.
Screening O=c1cccc2n1CC1CC2CN(S(=O)(=O)c2ccccc2)C1 (stereo not drawn) returned CYP2C9 act 1.1, CYP2C19 inhib -3, CYP2C9 inh -8, HIV Rev-RRE inh 8, Cav32 inh 0.44 and CYP2C19 activ 1.
C=CCn1c(O)c(C(CC)=NCCC2=CCCCC2)c(=O)[nH]c1=O was read as CYP2C9 act 0.7, CYP2C19 inhib 23, CYP2C9 inh 28, HIV Rev-RRE inh 4, Cav32 inh 0.25 and CYP2C19 activ 0.8.
For O=C1NC(=O)C(CCc2ccccn2)(Cc2ccc3c(c2)OCO3)C(=O)N1CCc1ccccc1 (stereo not drawn) the results were CYP2C9 act 0.7, CYP2C19 inhib 55*, CYP2C9 inh 31, HIV Rev-RRE inh 3, Cav32 inh -0.14 and CYP2C19 activ 0.4.
Screening COc1ccccc1/C=C1/C(=N/O)C2CCN1CC2 returned CYP2C9 act 1, CYP2C19 inhib 91*, CYP2C9 inh -5, Cav32 inh 0.29 and CYP2C19 activ 0.1.
Screening Cc1ccc(S(=O)(=O)N(C)CCCC(=O)N2CCN(c3ccccn3)CC2)cc1 returned CYP2C9 act 0.7, CYP2C19 inhib 52*, CYP2C9 inh 33, HIV Rev-RRE inh 9, Cav32 inh -0.033 and CYP2C19 activ 0.5.
`CCn1c(O)c(C=NCCc2c[nH]c3ccccc23)c(=O)[nH]c1=O` gave CYP2C9 act 0.9, CYP2C19 inhib -6, CYP2C9 inh 5, HIV Rev-RRE inh 4, Cav32 inh -0.066 and CYP2C19 activ 1.1.
